Data published in publication PMC3445775 (Hepatology (Baltimore, Md.), 2012).
Entries after “also recorded” stand apart in the source; their conditions may differ.

How the values were obtained:
FATP5 and FATP2 = assay: Inhibition reversibility assay; format: cell-based, human; conditions: 30 min treatment followed by brief washes with PBS
human FATP5 = target: T1, human FATP5 (Homo sapiens, UniProt Q9Y2P5); format: cell-based; conditions: for inhibition of FATP5-mediated LCFA uptake: result in words
T1 sequence (Q9Y2P5 1-690): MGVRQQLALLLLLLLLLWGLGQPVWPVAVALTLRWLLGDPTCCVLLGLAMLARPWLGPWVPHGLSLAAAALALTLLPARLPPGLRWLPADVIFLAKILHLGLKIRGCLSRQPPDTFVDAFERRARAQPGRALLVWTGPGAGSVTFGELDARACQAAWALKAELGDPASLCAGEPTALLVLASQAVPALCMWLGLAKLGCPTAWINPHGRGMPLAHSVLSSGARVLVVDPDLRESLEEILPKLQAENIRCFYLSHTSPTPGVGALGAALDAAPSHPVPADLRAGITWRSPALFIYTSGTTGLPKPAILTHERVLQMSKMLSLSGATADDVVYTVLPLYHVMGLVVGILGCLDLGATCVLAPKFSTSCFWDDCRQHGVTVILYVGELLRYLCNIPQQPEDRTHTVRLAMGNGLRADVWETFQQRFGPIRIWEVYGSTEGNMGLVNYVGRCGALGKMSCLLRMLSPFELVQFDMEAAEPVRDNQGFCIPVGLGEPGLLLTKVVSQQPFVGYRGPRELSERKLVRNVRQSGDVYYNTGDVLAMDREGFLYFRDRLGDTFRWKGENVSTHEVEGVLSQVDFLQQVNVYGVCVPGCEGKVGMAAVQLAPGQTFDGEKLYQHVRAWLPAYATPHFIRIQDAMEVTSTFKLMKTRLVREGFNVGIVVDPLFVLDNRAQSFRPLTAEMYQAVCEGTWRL
Outline: (§1)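 HEK-293 cells stably expressing human FATP4, FATP2 or FATP5 were maintained in DMEM/10% FBS with 1 mg/ml G418. Cells were plated at 30,000–50,000/well overnight to 50–70% confluency. They were preincubated 30 min (5% CO2) with test compound, diluted from DMSO stock into HBSS with 20 mM HEPES, 4.5 g/L glucose and 0.1% fatty-acid-free BSA. Compound in quencher mix containing 2 μM C1-BODIPY-C12 was then added. Fluorescence (ex 488/em 515 nm, bottom read) was recorded every 2 min for 2 h, and uptake velocities were derived by linear regression.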

human FATP2 = human FATP2 (Homo sapiens, UniProt O14975); format: cell-based; conditions: for inhibition of FATP2-mediated LCFA uptake: result in words
Outline: as §1

293 cells = assay: XTT toxicity assay, stable 293 cell lines; format: cell-based, human; conditions: 48 hours
Outline: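 Stable 293 cells in DMEM/FBS were incubated overnight in 5% CO2. The indicated test compound or DMSO control was added, and after a further 48 h viability was measured with an XTT kit per the manufacturer's instructions.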

hepatic TAG content = assay: 7 week bile acid supplemented high-fat diet feeding; format: in vivo, mouse
[1] = system: primary mouse hepatocytes from C57Bl/6 animals; assay: Quencher based LCFA uptake assay, wild-type mouse primary hepatocytes; format: cell-based
[2] = system: hepatic triglyceride accumulation; assay: Chronic bile acid injection during high-fat diet; format: in vivo, mouse; conditions: 3.2 mg/kg s.c. daily, 47 days
Outline: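 Individually housed mice on a high-fat diet (60% calories from fat) received daily s.c. injections of test compound, 3.2 mg/kg in 20 μl DMSO, above the right hip for 47 days. Controls received DMSO vehicle. Mice were fasted 4 h and euthanised with CO2, and injection sites were checked for precipitate. Liver lysates were assayed for protein (BCA) and TAG.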

hsFATP4 = hsFATP4 (Homo sapiens, UniProt Q6P1M0); assay: Quencher-based LCFA uptake assay, FATP4 expressing 293 cells; format: cell-based; conditions: result in words
Chain of hsFATP4 (Q6P1M0 whole entry): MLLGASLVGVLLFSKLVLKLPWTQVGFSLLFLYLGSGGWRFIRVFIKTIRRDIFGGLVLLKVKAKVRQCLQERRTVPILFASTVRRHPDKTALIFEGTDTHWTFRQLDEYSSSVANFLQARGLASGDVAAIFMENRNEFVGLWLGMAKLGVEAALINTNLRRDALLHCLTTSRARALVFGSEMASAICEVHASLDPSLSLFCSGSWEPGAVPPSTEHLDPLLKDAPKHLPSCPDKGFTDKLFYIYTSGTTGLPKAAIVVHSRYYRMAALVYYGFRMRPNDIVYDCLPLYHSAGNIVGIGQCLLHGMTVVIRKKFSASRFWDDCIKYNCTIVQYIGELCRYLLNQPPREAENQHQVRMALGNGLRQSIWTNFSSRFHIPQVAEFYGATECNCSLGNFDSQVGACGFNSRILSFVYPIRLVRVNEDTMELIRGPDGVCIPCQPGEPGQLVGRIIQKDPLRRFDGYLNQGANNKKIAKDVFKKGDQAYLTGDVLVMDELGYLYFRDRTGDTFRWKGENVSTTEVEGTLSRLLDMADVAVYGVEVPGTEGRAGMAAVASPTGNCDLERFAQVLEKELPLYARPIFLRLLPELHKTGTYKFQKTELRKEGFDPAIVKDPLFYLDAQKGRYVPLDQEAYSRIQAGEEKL
Outline: as §1

hepatic LCFA uptake = assay: Non-radioactive in vivo hepatic LCFA uptake assay; parameters: species or system mouse; conditions: WT mice, acute injection
[3] = system: primary human hepatocytes; assay: FACS-based LCFA uptake assay, primary human hepatocytes; format: cell-based; conditions: 10 or 100 μM, viable cells
Outline: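 Suspended primary human hepatocytes were pretreated with test compound at 10 or 100 μM in DMEM (37°C, 5% CO2, 30 min). C1-BODIPY-C12 bound to 0.1% BSA was then added to a final 2 μM for 30 min at 37°C. Uptake was stopped on ice, and cells were centrifuged at 4°C and resuspended in cold PBS. Propidium iodide was added, and mean BODIPY fluorescence of 5000 viable PI-negative cells was taken from histogram plots.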

[4] = 0.5mg/g in high fat food, 7 weeks

Row | SMILES | Reversible Inhibition (FATP5 and FATP2) | IC50 (human FATP5) [µM] | inhibition of FATP5-mediated LCFA uptake (human FATP5) | IC50 (human FATP2) [µM] | inhibition of FATP2-mediated LCFA uptake (human FATP2) | also measured
1 | C[C@H](CCC(=O)O)[C@H]1CC[C@H]2[C@@H]3[C@H](O)C[C@@H]4C[C@H](O)CC[C@]4(C)[C@H]3C[C@H](O)[C@]12C [CA, cholic acid] | complete reversibility and Yes | 31 | specifically inhibited FATP5-mediated LCFA uptake |  |  | 
2 | COc1cc(/C=C2/SC(=S)N(c3cccc(Cl)c3)C2=O)cc(Br)c1O [CB-2, (5E)-5-[(3-bromo-4-hydroxy-5-methoxyphenyl)methylene]-3-(3-chlorophenyl)-2-thioxothiazolidin-4-one, reference compound] | Yes |  |  | 8 |  | 
3 | O=c1cc(-c2ccc([N+](=O)[O-])cc2)nc2c(-c3ccc(Cl)cc3)c(Cc3ccccc3)[nH]n12 [CB-5, 2-benzyl-3-(4-chlorophenyl)-5-(4-nitrophenyl)-1H-pyrazolo[5,1-b]pyrimidin-7-one, reference compound] | No (tox) | 7 |  | 18 |  | toxicity (XTT assay) (293 cells): marked cytotoxicity
4 | Oc1c(C2=NCCNC(C(F)(F)F)=C2)ccc2ccccc12 [CB-6, 2-[7-(trifluoromethyl)-2,3-dihydro-1H-1,4-diazepin-5-yl]naphthalen-1-ol, reference compound] | irreversible and No | 38 |  | 12 |  | 
5 | C[C@H](CCC(=O)O)[C@H]1CC[C@H]2[C@@H]3[C@H](O)C[C@@H]4C[C@H](O)CC[C@]4(C)[C@H]3CC[C@]12C [CDCA, chenodeoxycholic acid] | complete reversibility and Yes | 10 | specifically inhibited FATP5-mediated LCFA uptake |  |  | 
6 | C[C@H](CCC(=O)O)[C@H]1CC[C@H]2[C@@H]3CC[C@@H]4C[C@H](O)CC[C@]4(C)[C@H]3CC[C@]12C [LCA, lithocholic acid] |  |  | no inhibition |  | no inhibition | body weight (hepatic TAG content; [4]): Neither DCA nor LCA feeding resulted in changes; caloric output over a 36h period (hepatic TAG content; [4]): Neither DCA nor LCA feeding resulted in changes; food intake (hepatic TAG content; [4]): Neither DCA nor LCA feeding resulted in changes; respiratory rate (hepatic TAG content; [4]): Neither DCA nor LCA feeding resulted in changes; effect on liver TAG content (hepatic TAG content; result in words, LCA in high-fat diet model): had no effect; inhibition of LCFA uptake by primary mouse hepatocytes [1]: no inhibition; body weight [2]: nor did it affect food consumption or body weight; food consumption [2]: nor did it affect food consumption or body weight; respiration [2]: neither triggered an increase in respiration; inhibition of FATP4 LCFA uptake (hsFATP4): neither DCA, UDCA, nor LCA inhibited; also recorded: No inhibition; effect on in vivo hepatic LCFA uptake (hepatic LCFA uptake): had no effect
7 | C[C@H](CCC(=O)NCCS(=O)(=O)O)[C@H]1CC[C@H]2[C@@H]3CC[C@@H]4C[C@H](O)CC[C@]4(C)[C@H]3C[C@H](O)[C@]12C [TDCA, taurodeoxycholic acid] |  |  | inhibited neither FATP2 nor FATP5 |  | inhibited neither FATP2 nor FATP5 | 
8 | CC(CCC[C@@H](C)[C@H]1CC[C@H]2[C@@H]3[C@H](O)C[C@@H]4C[C@H](O)CC[C@]4(C)[C@H]3C[C@H](O)[C@]12C)C(=O)O (stereo partly drawn) [THCA, 3a,7a,12a-Trihydroxy-5β-cholestanoic acid] |  |  | weak inhibition |  | no inhibition | 
9 | C[C@H](CCC(=O)NCCS(=O)(=O)O)[C@H]1CC[C@H]2[C@@H]3[C@@H](O)C[C@@H]4C[C@H](O)CC[C@]4(C)[C@H]3CC[C@]12C [TUDCA, tauroursodeoxycholic acid] |  |  | did not inhibit |  | did not inhibit | inhibition of LCFA uptake by primary human hepatocytes [3]: but not TUDCA
10 | C[C@H](CCC(=O)O)[C@H]1CC[C@H]2[C@@H]3[C@H](O)[C@@H](O)[C@@H]4C[C@H](O)CC[C@]4(C)[C@H]3CC[C@]12C [alpha-muricholic acid] |  |  | no effect on LCFA uptake |  |  | 
